Experiments:
[1] = tested on: PANC-1; experiment: Cytotoxicity against human PANC-1 cells assessed as inhibition of cell growth incubated for 72 hrs by MTT assay; format: functional, cell-based; conditions: PANC-1, 72 h
How it was run: (§1)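 Cells seeded per well (HT-29 4500, PANC-1 4000, SK-MEL-28 3200, A375 1200, A549 2500, H2170 and BJ 10 000) and left 24 h. They were then exposed to increasing concentrations for 72 h and incubated 1 h with MTT 0.5 mg mL−1. Formazan was dissolved in DMSO and absorbance read at 550 nm. IC50 from three independent experiments. Final DMSO ≤0.5%.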

[2] = tested on: HT-29; experiment: Cytotoxicity against human HT-29 cells assessed as inhibition of cell growth incubated for 72 hrs by MTT assay; format: functional, cell-based; conditions: HT-29, 72 h; how it was run: as §1
[3] = tested on: PANC-1; experiment: Potency index, ratio of Arjunolic acid IC50 to test compound IC50 for cytotoxicity against human PANC-1 cells assessed as inhibition of cell growth incubated for 72 hrs by MTT assay; format: functional
How it was run: (§2)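 Potency index: arjunolic acid IC50 divided by derivative IC50 from the 72 h MTT assay on HT-29 (4500 cells/well) or PANC-1 (4000 cells/well). IC50 from three independent experiments.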

[4] = tested on: HT-29; experiment: Potency index, ratio of Arjunolic acid IC50 to test compound IC50 for cytotoxicity against human HT-29 cells assessed as inhibition of cell growth incubated for 72 hrs by MTT assay; format: functional; how it was run: as §2
[5] = tested on: A-375; experiment: Cytotoxicity against human A-375 cells assessed as inhibition of cell growth incubated for 72 hrs by MTT assay; format: functional, cell-based; conditions: A-375, 72 h; how it was run: as §1
[6] = tested on: SK-MEL-28; experiment: Cytotoxicity against human SK-MEL-28 cells assessed as inhibition of cell growth incubated for 72 hrs by MTT assay; format: functional, cell-based; conditions: SK-MEL-28, 72 h; how it was run: as §1
[7] = tested on: A549; experiment: Cytotoxicity against human A549 cells assessed as inhibition of cell growth incubated for 72 hrs by MTT assay; format: functional, cell-based; conditions: A549, 72 h; how it was run: as §1
[8] = tested on: NCI-H2170; experiment: Cytotoxicity against human NCI-H2170 cells assessed as inhibition of cell growth incubated for 72 hrs by MTT assay; format: functional, cell-based; conditions: NCI-H2170, 72 h; how it was run: as §1
[9] = Cytotoxicity against human BJ cells assessed as inhibition of cell growth incubated for 72 hrs by MTT assay; format: toxicity, cell-based; how it was run: as §1
[10] = Selectivity index, ratio of IC50 for cytotoxicity against human BJ cells to IC50 for cytotoxicity against human PANC-1; format: toxicity, cell-based; conditions: BJ cells and PANC-1 cells, read-out: Ratio IC50
How it was run: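 Selectivity index: BJ fibroblast IC50 over PANC-1 IC50, both from the 72 h MTT assay with 24 h pre-seeding (10 000 and 4000 cells/well). IC50 from three independent experiments.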

Structure (SMILES) | IC50 [1] | IC50 [2] | also measured
CC(=O)OC[C@@]1(C)[C@@H]2CC[C@]3(C)[C@H](CC=C4[C@@H]5CC(C)(C)CC[C@]5(C(N)=O)CC[C@]43C)[C@@]2(C)C[C@@H](OC(C)=O)[C@@H]1OC(C)=O | 3.63 µM | 19.3 µM | Ratio IC50 [3]: 15
C=CCOC(=O)[C@]12CCC(C)(C)C[C@H]1C1=CC[C@@H]3[C@@]4(C)C[C@@H](O)OC[C@](C)(C=O)[C@@H]4CC[C@@]3(C)[C@]1(C)CC2 | 4.92 µM | 4.38 µM | 
CCNC(=O)[C@]12CCC(C)(C)C[C@H]1C1=CC[C@@H]3[C@@]4(C)C[C@@H](O)OC[C@](C)(C=O)[C@@H]4CC[C@@]3(C)[C@]1(C)CC2 | 22 µM |  | 
CCOC(=O)[C@]12CCC(C)(C)C[C@H]1C1=CC[C@@H]3[C@@]4(C)C[C@@H](O)OC[C@](C)(C=O)[C@@H]4CC[C@@]3(C)[C@]1(C)CC2 | 7.14 µM | 6.7 µM | 
CC(=O)OC[C@@]1(C)[C@@H]2CC[C@]3(C)[C@H](CC=C4[C@@H]5CC(C)(C)CC[C@]5(C(=O)O)CC[C@]43C)[C@@]2(C)C[C@@H](OC(C)=O)[C@@H]1OC(C)=O | 14.9 µM | 12.4 µM | 
CC1(C)CC[C@]2(C(N)=O)CC[C@]3(C)C(=CC[C@@H]4[C@@]5(C)C[C@@H](O)[C@H](O)[C@@](C)(CO)[C@@H]5CC[C@]43C)[C@@H]2C1 | > 30 µM | > 30 µM | 
COC(=O)[C@]12CCC(C)(C)C[C@H]1C1=CC[C@@H]3[C@@]4(C)C[C@@H](O)OC[C@](C)(C=O)[C@@H]4CC[C@@]3(C)[C@]1(C)CC2 | 6.7 µM | 5.59 µM | 
CCOC(=O)[C@]12CCC(C)(C)C[C@H]1C1=CC[C@@H]3[C@@]4(C)C[C@@H](O)[C@H](O)[C@@](C)(CO)[C@@H]4CC[C@@]3(C)[C@]1(C)CC2 | 20.2 µM | 11.6 µM | Ratio IC50 [3]: 2.7; Ratio IC50 [4]: 3.1
COC(=O)[C@]12CCC(C)(C)C[C@H]1C1=CC[C@@H]3[C@@]4(C)C(C=O)=C[C@@](C)(CO)[C@@H]4CC[C@@]3(C)[C@]1(C)CC2 | 0.82 µM | 0.87 µM | IC50 [5]: 0.85 µM; IC50 [6]: 0.85 µM; IC50 [7]: 1.22 µM; IC50 [8]: 2.11 µM
CNC(=O)[C@]12CCC(C)(C)C[C@H]1C1=CC[C@@H]3[C@@]4(C)C[C@@H](OC(C)=O)[C@H](OC(C)=O)[C@@](C)(COC(C)=O)[C@@H]4CC[C@@]3(C)[C@]1(C)CC2 | 0.93 µM | 16.5 µM | Ratio IC50 [3]: 60
CCCCOC(=O)[C@]12CCC(C)(C)C[C@H]1C1=CC[C@@H]3[C@@]4(C)C[C@@H](O)[C@H](O)[C@@](C)(CO)[C@@H]4CC[C@@]3(C)[C@]1(C)CC2 | 20.2 µM | 13.7 µM | Ratio IC50 [3]: 2.7; Ratio IC50 [4]: 2.7
C=CCOC(=O)[C@]12CCC(C)(C)C[C@H]1C1=CC[C@@H]3[C@@]4(C)C[C@@H](O)[C@H](O)[C@@](C)(CO)[C@@H]4CC[C@@]3(C)[C@]1(C)CC2 | 18.9 µM | 12.8 µM | Ratio IC50 [3]: 3; Ratio IC50 [4]: 2.8
CC1(C)CC[C@]2(C(=O)O)CC[C@]3(C)C(=CC[C@@H]4[C@@]5(C)C[C@@H](O)[C@H](O)[C@@](C)(CO)[C@@H]5CC[C@]43C)[C@@H]2C1 [ARJUNOLIC ACID] | 56.3 µM | 36.4 µM | 
CC1(C)CC[C@]2(C(N)=O)CC[C@]3(C)C(=CC[C@@H]4[C@@]5(C)C(C=O)=C[C@@](C)(CO)[C@@H]5CC[C@]43C)[C@@H]2C1 | 3.74 µM | 5.81 µM | 
C=CCOC(=O)[C@]12CCC(C)(C)C[C@H]1C1=CC[C@@H]3[C@@]4(C)C(C=O)=C[C@@](C)(CO)[C@@H]4CC[C@@]3(C)[C@]1(C)CC2 | 0.84 µM | 0.55 µM | IC50 [5]: 0.59 µM; IC50 [6]: 0.53 µM; IC50 [7]: 0.82 µM; IC50 [8]: 1.51 µM
CNC(=O)[C@]12CCC(C)(C)C[C@H]1C1=CC[C@@H]3[C@@]4(C)C(C=O)=C[C@@](C)(CO)[C@@H]4CC[C@@]3(C)[C@]1(C)CC2 | 2.38 µM | 7.41 µM | 
CC1(C)CC[C@]2(C(N)=O)CC[C@]3(C)C(=CC[C@@H]4[C@@]5(C)C[C@@H](O)OC[C@](C)(C=O)[C@@H]5CC[C@]43C)[C@@H]2C1 | 29.3 µM |  | 
CC1(C)CC[C@]2(C(=O)O)CC[C@]3(C)C(=CC[C@@H]4[C@@]5(C)C[C@@H](O)OC[C@](C)(C=O)[C@@H]5CC[C@]43C)[C@@H]2C1 | > 30 µM | > 30 µM | 
CNC(=O)[C@]12CCC(C)(C)C[C@H]1C1=CC[C@@H]3[C@@]4(C)C[C@@H](O)OC[C@](C)(C=O)[C@@H]4CC[C@@]3(C)[C@]1(C)CC2 | 16.6 µM | 25.9 µM | 
CC1(C)CC[C@]2(C(=O)O)CC[C@]3(C)C(=CC[C@@H]4[C@@]5(C)C(C=O)=C[C@@](C)(CO)[C@@H]5CC[C@]43C)[C@@H]2C1 | 5.27 µM | 5.73 µM | 
COC(=O)[C@]12CCC(C)(C)C[C@H]1C1=CC[C@@H]3[C@@]4(C)C[C@@H](O)[C@H](O)[C@@](C)(CO)[C@@H]4CC[C@@]3(C)[C@]1(C)CC2 | 19.7 µM | 16.7 µM | Ratio IC50 [3]: 2.7; Ratio IC50 [4]: 2.2
CCNC(=O)[C@]12CCC(C)(C)C[C@H]1C1=CC[C@@H]3[C@@]4(C)C(C=O)=C[C@@](C)(CO)[C@@H]4CC[C@@]3(C)[C@]1(C)CC2 | 4.15 µM | 3.43 µM | 
CCNC(=O)[C@]12CCC(C)(C)C[C@H]1C1=CC[C@@H]3[C@@]4(C)C[C@@H](O)[C@H](O)[C@@](C)(CO)[C@@H]4CC[C@@]3(C)[C@]1(C)CC2 | 27.6 µM | 25.5 µM | 
CCCCOC(=O)[C@]12CCC(C)(C)C[C@H]1C1=CC[C@@H]3[C@@]4(C)C[C@@H](O)OC[C@](C)(C=O)[C@@H]4CC[C@@]3(C)[C@]1(C)CC2 | 4.58 µM | 4.46 µM | 
CNC(=O)[C@]12CCC(C)(C)C[C@H]1C1=CC[C@@H]3[C@@]4(C)C[C@@H](O)[C@H](O)[C@@](C)(CO)[C@@H]4CC[C@@]3(C)[C@]1(C)CC2 | > 30 µM | > 30 µM | 
CCNC(=O)[C@]12CCC(C)(C)C[C@H]1C1=CC[C@@H]3[C@@]4(C)C[C@@H](OC(C)=O)[C@H](OC(C)=O)[C@@](C)(COC(C)=O)[C@@H]4CC[C@@]3(C)[C@]1(C)CC2 | 0.63 µM | 1.17 µM | Ratio IC50 [3]: 89
CCCCOC(=O)[C@]12CCC(C)(C)C[C@H]1C1=CC[C@@H]3[C@@]4(C)C(C=O)=C[C@@](C)(CO)[C@@H]4CC[C@@]3(C)[C@]1(C)CC2 | 0.43 µM | 0.55 µM | IC50 [5]: 0.55 µM; IC50 [6]: 0.45 µM; IC50 [7]: 0.58 µM; IC50 [8]: 1.3 µM; IC50 at 72 h [9]: 2.79 µM; selectivity ratio [10]: 6.5
